For 2 molecules, Control, T/C and Effect results are on record in ChEMBL document CHEMBL1124248, “Preparation and antischistosomal and antitumor activity of hycanthone and some of its congeners. Evidence for the mode of action of hycanthone” (1988).

What all share (type): functional
The test system of experiment [1] is Schistosoma mansoni. Put plainly: Incorporation of 6M*10e6 [3H]uridine in hycanthone(HC) resistant Schistosoma mansoni. The procedure, abridged: (§1)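 Adult HC-resistant S. mansoni were treated in vitro, and [3H]uridine incorporation by the worms was measured. Values are % of control. Concentrations are given in M × 10^6.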
Experiment [2] concerns Mus musculus. The experiment is described as follows: In vivo antitumor activity against p-388 lymphocytic leukemia in mice at 20 mg/kg. The procedure, abridged: (§2)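 Murine P388 lymphocytic leukemia model tested by the National Cancer Institute. Compound given once daily for 9 days; activity expressed as T/C.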
For experiment [3], the system named is Mus musculus. Put plainly: In vivo antitumor activity against p-388 lymphocytic leukemia in mice at 2.5 mg/kg. In outline:
as §2

Experiment [4] deals with Schistosoma mansoni. The experiment is described as follows: Incorporation of 1.2 M *10e6 [3H]uridine in hycanthone(HC) sensitive Schistosoma mansoni.
Experiment [5] concerns Schistosoma mansoni. Put plainly: Day 50% survival of worms in culture of HC resistant Schistosoma mansoni. In outline:
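Adult HC-resistant S. mansoni were exposed in vitro and kept in culture. The value is the day by which 50% of worms were dead. Cultures were ended at different times in different experiments. Concentrations are given in M × 10^6.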

Experiment [6] deals with Schistosoma mansoni. The experiment is described as follows: Incorporation of 1.2 M *10e6 [3H]uridine in hycanthone(HC) resistant Schistosoma mansoni. In outline:
as §1

For experiment [7], the system named is Mus musculus. The experiment is described as follows: In vivo antitumor activity against p-388 lymphocytic leukemia in mice at 5 mg/kg. The procedure, abridged: as §2
Experiment [8] concerns Schistosoma mansoni. The experiment is described as follows: Day 50% survival of worms in culture of HC sensitive Schistosoma mansoni.
Experiment [9] has as its system Mus musculus. The experiment is described as follows: In vivo antitumor activity against p-388 lymphocytic leukemia in mice at 10 mg/kg. The procedure, abridged:
as §2

Experiment [10] has as its system Schistosoma mansoni. The experiment is described as follows: Incorporation of 6M*10e6 [3H]uridine in hycanthone(HC) sensitive Schistosoma mansoni.
Experiment [11] has as its system Mus musculus. The experiment is described as follows: In vivo antitumor activity against p-388 lymphocytic leukemia in mice at 25 mg/kg. The procedure, abridged: as §2
The test system of experiment [12] is Schistosoma mansoni. The experiment is described as follows: Incorporation of 5.5 M*10e6 [3H]uridine in hycanthone(HC) resistant Schistosoma mansoni. The procedure, abridged: as §1
The test system of experiment [13] is Schistosoma mansoni. The experiment is described as follows: Incorporation of 1.1 M *10e6 [3H]uridine in hycanthone(HC) resistant Schistosoma mansoni. The procedure, abridged: as §1
Experiment [14] relates to Schistosoma mansoni. The experiment is described as follows: Incorporation of 1.1 M *10e6 [3H]uridine in hycanthone(HC) sensitive Schistosoma mansoni.
Experiment [15] concerns Mus musculus. Put plainly: In vivo antitumor activity against p-388 lymphocytic leukemia in mice at 12.5 mg/kg. In outline: as §2
Experiment [16] deals with Schistosoma mansoni. The experiment is described as follows: Incorporation of 5.5M*10e6 [3H]uridine in hycanthone(HC) sensitive Schistosoma mansoni.
Experiment [17] has as its system Mus musculus. Put plainly: In vivo antitumor activity against p-388 lymphocytic leukemia in mice at 6.25 mg/kg. In outline: as §2
Experiment [18] concerns Mus musculus. Put plainly: In vivo antitumor activity against p-388 lymphocytic leukemia in mice at 3.12 mg/kg. The procedure, abridged: as §2

Values joined by “and” are separate entries in the source; they are usually repeats but may differ in a detail not shown here. Identical values can stand only once.

On to `CCN(CC)CCNc1ccc(COC(=O)OC)c2sc3ccccc3c(=O)c12`, for which the Control in the experiment with Schistosoma mansoni [1] was determined as 28%; in the experiment with Schistosoma mansoni [4] it was 32%; in the experiment on Schistosoma mansoni [6], 80%; in the experiment with Schistosoma mansoni [10], 6%. For the same molecule, the T/C – broadly, the ratio of treated to control – in the experiment on Mus musculus [2] is on record as 122%; in the experiment with Mus musculus [3] it was 118%; in the experiment on Mus musculus [7], 124%; with Mus musculus [9] it was 124%. Moreover, the Effect in the experiment with Schistosoma mansoni [5] was 13 days and 6 days; in the experiment on Schistosoma mansoni [8], 7 days and 6 days.

With `CCCCNC(=O)OCc1ccc(NCCN(CC)CC)c2c(=O)c3ccccc3sc12`, the T/C is recorded as 129% in the experiment with Mus musculus [11], 104% in the experiment with Mus musculus [15], 135% in the experiment with Mus musculus [17] and 119% in the experiment with Mus musculus [18]. Moreover, the Control with Schistosoma mansoni [12] amounted to 100%; in the experiment on Schistosoma mansoni [13], 100%; in the experiment on Schistosoma mansoni [14], 34%; with Schistosoma mansoni [16], 31%. This molecule also gave an Effect in the experiment with Schistosoma mansoni [8] greater than 12 days.
